According to ChEMBL document CHEMBL1140127, “Enantiomeric propanolamines as selective N-methyl-D-aspartate 2B receptor antagonists” (J Med Chem, 2008):
Active and inactive are the calls of the source. The rule behind the calls is not given here.

Key:
[1] = target: Voltage-gated inwardly rectifying potassium channel KCNH2 (Homo sapiens, UniProt Q12809); assay: (§1) Displacement of [3H]astemizole from human ERG expressed in HEK293 cells
hERG (KCNH2) = hERG (KCNH2) (Homo sapiens, UniProt Q12809); assay: as §1; settings: human, HEK293 cells expressing human ERG, probe [3H]astemizole
[2] = target: Adrenergic receptor alpha-2 (Rattus norvegicus, UniProt P22086+P19328+P22909); assay: Binding affinity to alpha2 adrenergic receptor in rat brain; format: tissue-based
[3] = target: Sodium-dependent dopamine transporter (Homo sapiens, UniProt Q01959); assay: Binding affinity to dopamine transporter
Mus musculus [4] = assay: Effect on motor coordination in mouse at 30 mg/kg, ip administered 20 mins prior to test after 5 days by rotarod test; format: ADME, organism-based; design: dose 30 mg/kg, route intraperitoneal; settings: in vivo, 120 h
Outline: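 Accelerating rotorod: mice held 10 s at 5 rpm, then accelerated from 5 to 35 rpm over 5 min; latency to fall recorded by light sensor. Four trials per day for 5 days, 25 min between trials. On day 5, mice were randomized and given a 5 mL/kg ip injection in 25% DMSO/75% saline 20 min before the first trial. Operator blinded; ANOVA with Dunnett's post hoc test.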

[5] = Ratio of drug level in rat brain to plasma by LC-MS/MS analysis; format: ADME
Outline: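 Rats (n = 3 per dose) received a 4 mg/kg single iv bolus via the tail vein or 30 mg/kg ip, in 2% dimethyl acetamide/98% 5% 2-hydroxypropyl cyclodextrin, after an overnight fast. Plasma was taken at 5–240 min. Brain was homogenized in 50 mM phosphate buffer. Samples were extracted with 5 volumes of cold acetonitrile and read by LC-MS/MS (MRM) against a standard curve.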

Mus musculus [6] = assay: Plasma concentration in C57BL/6 mouse at 30 mg/kg, ip; format: ADME, organism-based; design: dose 30 mg/kg, route intraperitoneal; settings: in vivo
[7] = target: T1, Adrenergic receptor alpha-1 (Rattus norvegicus, UniProt P15823+P23944+P43140); assay: Displacement of [3H]prazosin from alpha1 adrenergic receptor in rat brain; format: tissue-based
T1 sequence (P15823 whole entry): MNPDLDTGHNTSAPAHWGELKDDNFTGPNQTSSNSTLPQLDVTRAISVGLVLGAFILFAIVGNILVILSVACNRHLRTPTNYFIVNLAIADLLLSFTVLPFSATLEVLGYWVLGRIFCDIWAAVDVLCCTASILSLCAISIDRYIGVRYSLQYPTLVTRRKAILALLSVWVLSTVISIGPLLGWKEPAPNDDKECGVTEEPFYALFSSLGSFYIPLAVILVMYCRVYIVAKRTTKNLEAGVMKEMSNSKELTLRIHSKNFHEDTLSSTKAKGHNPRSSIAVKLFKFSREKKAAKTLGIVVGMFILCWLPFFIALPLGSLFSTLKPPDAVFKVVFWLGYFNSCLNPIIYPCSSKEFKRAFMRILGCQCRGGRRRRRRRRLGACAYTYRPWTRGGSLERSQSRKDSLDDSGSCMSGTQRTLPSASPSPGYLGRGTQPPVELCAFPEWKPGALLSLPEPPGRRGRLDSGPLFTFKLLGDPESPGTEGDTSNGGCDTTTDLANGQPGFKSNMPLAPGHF
T1 sequence (P23944 whole entry): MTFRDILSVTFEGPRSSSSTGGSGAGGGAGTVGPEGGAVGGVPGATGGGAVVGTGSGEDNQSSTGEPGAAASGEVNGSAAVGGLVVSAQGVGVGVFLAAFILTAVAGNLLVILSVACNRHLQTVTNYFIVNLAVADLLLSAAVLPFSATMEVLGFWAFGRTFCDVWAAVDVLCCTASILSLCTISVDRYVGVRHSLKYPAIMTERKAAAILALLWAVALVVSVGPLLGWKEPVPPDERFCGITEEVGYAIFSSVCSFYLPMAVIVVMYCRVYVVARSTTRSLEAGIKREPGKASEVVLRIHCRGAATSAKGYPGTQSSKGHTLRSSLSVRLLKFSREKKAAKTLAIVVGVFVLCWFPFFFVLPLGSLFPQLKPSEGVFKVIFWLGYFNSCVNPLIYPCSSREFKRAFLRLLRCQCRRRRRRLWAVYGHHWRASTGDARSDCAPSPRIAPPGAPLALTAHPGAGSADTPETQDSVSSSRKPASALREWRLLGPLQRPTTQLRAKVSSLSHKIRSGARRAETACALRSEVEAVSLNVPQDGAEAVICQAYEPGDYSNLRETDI
T1 sequence (P43140 whole entry): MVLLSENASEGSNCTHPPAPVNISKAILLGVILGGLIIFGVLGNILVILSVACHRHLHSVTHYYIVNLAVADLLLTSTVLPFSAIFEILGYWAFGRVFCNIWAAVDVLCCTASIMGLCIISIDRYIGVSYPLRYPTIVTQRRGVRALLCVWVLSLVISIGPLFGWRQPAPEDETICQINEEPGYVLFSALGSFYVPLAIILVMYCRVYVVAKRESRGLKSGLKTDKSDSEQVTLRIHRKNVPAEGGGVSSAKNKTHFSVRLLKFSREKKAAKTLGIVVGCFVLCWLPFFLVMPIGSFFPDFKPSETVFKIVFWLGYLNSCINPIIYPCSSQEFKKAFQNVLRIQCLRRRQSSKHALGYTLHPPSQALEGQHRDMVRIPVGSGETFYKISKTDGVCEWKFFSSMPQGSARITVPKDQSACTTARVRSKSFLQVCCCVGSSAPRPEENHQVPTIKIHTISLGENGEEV
Outline: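 Rat brain membranes; displacement of [3H]-prazosin at 4–6 concentrations, each point in duplicate. IC50 from displacement curves fitted by nonlinear least-squares regression.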

[8] = target: Sodium-dependent serotonin transporter (Homo sapiens, UniProt P31645); assay: Binding affinity to serotonin transporter
[9] = target: Glutamate NMDA receptor; Grin1/Grin2b (Rattus norvegicus, UniProt P35439+Q00960); assay: Inhibition of rat recombinant NR1/NR2B receptor expressed in Xenopus oocytes assessed as inhibition of glutamate and glycine-induced evoked current by two electrode voltage clamp method; format: cell-based, Oocyte
[10] = target: Glutamate receptor 2 (Rattus norvegicus) (UniProt P19491); assay: Inhibition of rat recombinant GluR2/GluR3 expressed in Xenopus oocytes assessed as inhibition of kainate-induced evoked current at 3 uM by two electrode voltage clamp method; format: cell-based; settings: Oocyte
Outline: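 Xenopus oocytes injected with 5–10 ng rat receptor cRNA and kept in Barth's solution at 18 °C. Two-electrode voltage clamp at −40 mV and 23 °C, 2–7 days after injection, in 90 NaCl/1 KCl/10 HEPES/0.5 BaCl2 mM at pH 7.3 or 7.6. Agonists: 50 μM kainate for GluR3, GluR4 and GluR2/3; 3 nM domoate for GluR6; 100 μM AMPA for GluR6/KA1. Current expressed as % of control; paired t test.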

[11] = Inhibition of L-type calcium channel
Mus musculus [12] = organism: Mus musculus; settings: 3 uM

Chain of Sodium-dependent serotonin transporter (P31645 whole entry): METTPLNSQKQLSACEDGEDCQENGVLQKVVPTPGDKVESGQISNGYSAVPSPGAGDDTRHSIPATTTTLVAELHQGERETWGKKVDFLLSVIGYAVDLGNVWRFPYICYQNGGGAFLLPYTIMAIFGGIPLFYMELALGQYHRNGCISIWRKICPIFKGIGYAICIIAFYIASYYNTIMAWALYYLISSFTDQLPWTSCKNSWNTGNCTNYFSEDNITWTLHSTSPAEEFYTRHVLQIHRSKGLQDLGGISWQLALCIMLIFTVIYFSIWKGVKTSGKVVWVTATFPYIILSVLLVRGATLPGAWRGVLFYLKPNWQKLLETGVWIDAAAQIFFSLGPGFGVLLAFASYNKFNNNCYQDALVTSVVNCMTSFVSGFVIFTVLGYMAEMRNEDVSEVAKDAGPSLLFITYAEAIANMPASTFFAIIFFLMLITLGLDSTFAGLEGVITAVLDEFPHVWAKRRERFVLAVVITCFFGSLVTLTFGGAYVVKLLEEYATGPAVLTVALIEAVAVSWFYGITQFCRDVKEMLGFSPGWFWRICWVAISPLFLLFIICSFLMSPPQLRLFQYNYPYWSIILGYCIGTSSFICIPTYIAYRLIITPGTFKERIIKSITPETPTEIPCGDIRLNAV
Chain of Voltage-gated inwardly rectifying potassium channel KCNH2 (Q12809 whole entry): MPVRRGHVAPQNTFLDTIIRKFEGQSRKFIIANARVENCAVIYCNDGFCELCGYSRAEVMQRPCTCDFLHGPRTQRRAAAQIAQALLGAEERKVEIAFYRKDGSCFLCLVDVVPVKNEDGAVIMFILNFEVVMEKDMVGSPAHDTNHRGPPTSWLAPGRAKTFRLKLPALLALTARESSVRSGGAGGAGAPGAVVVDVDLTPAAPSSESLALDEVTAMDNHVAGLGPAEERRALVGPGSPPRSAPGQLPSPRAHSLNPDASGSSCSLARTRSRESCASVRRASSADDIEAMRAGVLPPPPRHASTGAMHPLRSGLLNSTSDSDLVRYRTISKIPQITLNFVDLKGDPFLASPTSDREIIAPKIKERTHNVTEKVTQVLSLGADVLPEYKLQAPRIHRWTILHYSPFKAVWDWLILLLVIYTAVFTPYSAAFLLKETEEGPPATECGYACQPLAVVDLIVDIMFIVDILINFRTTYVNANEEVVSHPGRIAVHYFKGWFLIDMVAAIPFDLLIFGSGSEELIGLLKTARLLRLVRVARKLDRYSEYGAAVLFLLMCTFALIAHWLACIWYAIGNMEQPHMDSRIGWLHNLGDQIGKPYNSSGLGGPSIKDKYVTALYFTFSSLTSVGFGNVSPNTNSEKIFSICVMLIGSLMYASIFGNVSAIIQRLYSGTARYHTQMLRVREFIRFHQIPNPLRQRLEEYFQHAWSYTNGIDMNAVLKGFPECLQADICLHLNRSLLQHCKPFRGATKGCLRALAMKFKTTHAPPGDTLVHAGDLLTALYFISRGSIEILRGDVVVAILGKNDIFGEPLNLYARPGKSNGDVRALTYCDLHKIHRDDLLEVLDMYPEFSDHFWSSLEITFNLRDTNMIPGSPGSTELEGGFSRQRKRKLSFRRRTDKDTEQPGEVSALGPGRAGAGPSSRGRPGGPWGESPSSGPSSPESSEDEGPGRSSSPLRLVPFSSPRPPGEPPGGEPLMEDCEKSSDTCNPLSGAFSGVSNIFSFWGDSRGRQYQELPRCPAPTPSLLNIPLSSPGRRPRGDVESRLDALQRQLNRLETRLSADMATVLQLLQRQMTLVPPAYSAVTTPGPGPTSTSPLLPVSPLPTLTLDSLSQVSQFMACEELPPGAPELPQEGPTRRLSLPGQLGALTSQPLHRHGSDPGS
Chain of hERG (KCNH2) (Q12809 whole entry): as above
Chain of Glutamate receptor 2 (Rattus norvegicus) (P19491 whole entry): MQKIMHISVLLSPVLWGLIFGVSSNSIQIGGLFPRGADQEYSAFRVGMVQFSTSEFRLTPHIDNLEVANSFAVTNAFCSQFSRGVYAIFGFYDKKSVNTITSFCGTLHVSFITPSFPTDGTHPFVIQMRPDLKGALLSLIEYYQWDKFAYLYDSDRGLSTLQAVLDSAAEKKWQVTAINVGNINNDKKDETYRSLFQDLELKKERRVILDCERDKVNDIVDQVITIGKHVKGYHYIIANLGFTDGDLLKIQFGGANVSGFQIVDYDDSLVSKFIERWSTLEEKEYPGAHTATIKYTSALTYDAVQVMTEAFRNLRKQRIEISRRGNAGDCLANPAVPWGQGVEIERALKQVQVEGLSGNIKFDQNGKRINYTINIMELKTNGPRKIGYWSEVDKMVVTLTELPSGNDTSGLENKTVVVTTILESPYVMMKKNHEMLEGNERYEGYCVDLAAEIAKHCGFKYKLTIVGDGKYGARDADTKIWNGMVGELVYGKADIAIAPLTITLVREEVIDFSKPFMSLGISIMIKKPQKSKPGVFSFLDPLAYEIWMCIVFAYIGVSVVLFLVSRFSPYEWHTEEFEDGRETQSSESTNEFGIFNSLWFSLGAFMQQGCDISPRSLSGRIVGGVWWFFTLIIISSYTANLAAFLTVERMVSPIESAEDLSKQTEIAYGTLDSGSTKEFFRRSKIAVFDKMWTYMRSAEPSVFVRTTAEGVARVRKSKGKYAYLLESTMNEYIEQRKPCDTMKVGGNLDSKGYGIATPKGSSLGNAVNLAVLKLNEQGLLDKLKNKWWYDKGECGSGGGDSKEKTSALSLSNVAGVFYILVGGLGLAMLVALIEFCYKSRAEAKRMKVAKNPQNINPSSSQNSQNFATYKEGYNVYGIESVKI
Chain of Sodium-dependent dopamine transporter (Q01959 whole entry): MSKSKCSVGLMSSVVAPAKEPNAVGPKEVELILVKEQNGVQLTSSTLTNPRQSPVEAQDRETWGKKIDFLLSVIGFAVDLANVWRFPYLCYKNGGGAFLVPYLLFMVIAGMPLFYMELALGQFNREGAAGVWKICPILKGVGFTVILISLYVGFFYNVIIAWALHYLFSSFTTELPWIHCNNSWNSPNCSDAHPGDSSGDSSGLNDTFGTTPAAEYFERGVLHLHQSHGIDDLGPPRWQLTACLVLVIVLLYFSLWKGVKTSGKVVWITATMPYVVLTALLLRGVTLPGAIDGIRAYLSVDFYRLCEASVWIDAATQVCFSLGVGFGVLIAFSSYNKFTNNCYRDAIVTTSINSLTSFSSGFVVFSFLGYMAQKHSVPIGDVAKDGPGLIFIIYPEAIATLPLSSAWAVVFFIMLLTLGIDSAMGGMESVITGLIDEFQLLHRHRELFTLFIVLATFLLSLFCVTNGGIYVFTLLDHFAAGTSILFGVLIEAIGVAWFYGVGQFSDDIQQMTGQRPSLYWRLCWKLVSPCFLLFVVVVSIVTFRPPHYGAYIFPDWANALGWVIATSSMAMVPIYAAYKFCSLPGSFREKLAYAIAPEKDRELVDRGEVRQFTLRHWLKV

Q: For `CS(=O)(=O)Nc1ccc(OC[C@@H](O)CNCCc2ccc(Cl)c(Cl)c2)cc1`, which IC50 [1] is on record?
A: 730 nM

Q: What about the IC20 (hERG (KCNH2)) of the same molecule?
A: > 174 nM

Q: And the IC50 [2]?
A: > 3 µM

Q: What about the IC50 [3] of the same molecule?
A: 500 nM

Q: What about the Activity (Mus musculus [4]) of the same molecule?
A: Non-toxic

Q: And the Ratio [5]?
A: < 0.05

Q: What about the concentration (Mus musculus [6]) of the same molecule?
A: 1000 nM

Q: What about the IC50 [7] of the same molecule?
A: 2.4 µM

Q: What about the IC50 [8] of the same molecule?
A: > 3 µM

Q: And the IC50 [9]?
A: 50 nM

Q: What about the Activity [10] of the same molecule?
A: inactive

Q: What about the IC50 [11] of the same molecule?
A: > 5 µM

Q: What about the inhibition (Mus musculus [12]) of the same molecule?
A: 102%
